Assay results as given in ChEMBL document CHEMBL1150667, “New cytotoxic constituents from the Formosan soft corals Clavularia viridis and Clavularia violacea” (2002).
Converted amounts (≈) assume the structure as drawn.

Key:
Type in all cases: functional
[1] = test system: P388; assay: Cytotoxicity against mouse P388 cells; settings: for EC50: Mus musculus, P388, read-out: ED50 (the source's name)
How it was run: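 Mouse lymphocytic leukemia P-388 cells obtained from an academic laboratory (University of Illinois at Chicago). Cytotoxicity assayed in cell culture following a previously published standard procedure.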

[2] = test system: A549; assay: Cytotoxicity against human A549 cells; settings: for EC50: Homo sapiens, A549, read-out: ED50 (the source's name)
How it was run: (§1)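 Human lung adenocarcinoma (A549) and colon adenocarcinoma (HT-29) lines obtained from ATCC. Cytotoxicity assayed in cell culture following a previously published standard procedure.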

[3] = test system: HT-29; assay: Cytotoxicity against human HT-29 cells; settings: read-out: ED50 (the source's name); how it was run: as §1

Row | Structure (SMILES) | EC50 [1] | EC50 [2] | EC50 [3] | ED50 [1] | ED50 [2]
1 | C=C1C(=O)O[C@H]2/C=C(\C)C[C@H](OC(C)=O)/C=C(\C)C[C@H](OC(C)=O)/C=C(\C)CC[C@H]12 [CLAVIOLIDE] | 0.38 µg/mL (≈ 0.912 µM) | 4.91 µg/mL (≈ 11.8 µM) | 0.84 µg/mL (≈ 2.02 µM) | – | –
2 | CCCCC/C=C\C[C@]1(OC(C)=O)C=CC(=O)/C1=C/C=C/CCCC(=O)OC [CLAVIRIDENONE E] | 0.11 µg/mL (≈ 0.283 µM) | 0.41 µg/mL (≈ 1.06 µM) | 1.02 µg/mL (≈ 2.63 µM) | – | –
3 | CC(C)[C@@H](C)CC[C@@H](C)[C@H]1CC[C@H]2[C@@H]3C[C@@H](O)C4=CC=CC(=O)[C@]4(C)[C@H]3[C@H](O)C[C@]12C [STOLONIFERONE E] | – | – | 0.0091 µg/mL (≈ 0.0212 µM) | 1.2 ×10⁻⁴ ug/ml | 3.2 ×10⁻⁴ ug/ml
4 | CC(C)[C@@H](C)CC[C@@H](C)[C@H]1CC[C@H]2[C@@H]3C[C@@H](O)[C@@]4(O)C=C[C@@H](O)C(=O)[C@]4(C)[C@H]3[C@H](O)C[C@]12C [STOLONIFERONE F] | 2.36 µg/mL (≈ 5.1 µM) | 3.69 µg/mL (≈ 7.98 µM) | 6.46 µg/mL (≈ 14 µM) | – | –
5 | C=C(CC[C@@H](C)[C@H]1CC[C@H]2[C@@H]3C[C@@H](O)[C@@]4(O)C=C[C@@H](O)C(=O)[C@]4(C)[C@H]3[C@H](O)C[C@]12C)C(C)C [STOLONIFERONE G] | 2.12 µg/mL (≈ 4.6 µM) | 3.58 µg/mL (≈ 7.77 µM) | 5.86 µg/mL (≈ 12.7 µM) | – | –
